The values that follow come from ChEMBL document CHEMBL1135819, “N-[3-(1H-imidazol-4-ylmethyl)phenyl]ethanesulfonamide (ABT-866, 1),(1) a novel alpha(1)-adrenoceptor ligand with an enhanced in vitro and in vivo profile relative to phenylpropanolamine and midodrine” (J Med Chem, 2002).

Active and inactive are the calls of the source. The calls are words filed in the database; no cut-off is given here.

The target in assay [1] is T1, Alpha-1D adrenergic receptor (Rattus norvegicus, UniProt P23944).
T1 sequence (P23944 whole entry): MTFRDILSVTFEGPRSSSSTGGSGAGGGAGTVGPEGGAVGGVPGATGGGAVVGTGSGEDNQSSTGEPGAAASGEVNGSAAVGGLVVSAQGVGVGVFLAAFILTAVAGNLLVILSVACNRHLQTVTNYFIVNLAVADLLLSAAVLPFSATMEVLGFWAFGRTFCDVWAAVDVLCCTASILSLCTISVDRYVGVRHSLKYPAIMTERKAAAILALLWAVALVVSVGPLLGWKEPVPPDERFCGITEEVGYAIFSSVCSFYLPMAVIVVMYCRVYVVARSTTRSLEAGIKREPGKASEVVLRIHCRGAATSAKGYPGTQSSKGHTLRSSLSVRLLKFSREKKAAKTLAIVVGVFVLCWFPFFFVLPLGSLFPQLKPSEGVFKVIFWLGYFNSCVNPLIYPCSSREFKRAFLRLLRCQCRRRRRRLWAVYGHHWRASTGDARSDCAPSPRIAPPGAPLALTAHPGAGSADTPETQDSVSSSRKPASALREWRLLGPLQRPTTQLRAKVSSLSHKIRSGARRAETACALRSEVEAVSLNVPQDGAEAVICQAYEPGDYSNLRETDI
The assay is described as follows: Effective concentration in vitro against rat aorta Alpha-1D adrenergic receptor;* indicates EC50 < 15% at a concentration of 10 uM. It is filed as tissue-based.

The target of assay [2] is T2, Alpha-1A adrenergic receptor (Rattus norvegicus, UniProt P43140).
T2 sequence (P43140 whole entry): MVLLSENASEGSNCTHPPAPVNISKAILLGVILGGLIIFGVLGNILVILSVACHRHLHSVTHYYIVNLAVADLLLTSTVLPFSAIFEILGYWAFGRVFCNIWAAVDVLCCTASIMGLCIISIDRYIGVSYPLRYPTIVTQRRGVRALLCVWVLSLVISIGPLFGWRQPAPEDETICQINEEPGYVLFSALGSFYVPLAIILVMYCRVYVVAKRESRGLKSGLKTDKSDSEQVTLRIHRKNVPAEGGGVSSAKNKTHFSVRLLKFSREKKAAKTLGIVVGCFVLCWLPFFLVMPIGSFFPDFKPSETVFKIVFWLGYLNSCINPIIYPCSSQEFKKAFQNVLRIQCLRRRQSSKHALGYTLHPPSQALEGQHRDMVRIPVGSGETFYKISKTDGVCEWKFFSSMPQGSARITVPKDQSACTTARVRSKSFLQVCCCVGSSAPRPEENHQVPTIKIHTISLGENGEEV
The assay is described as follows: Binding affinity towards rat submaxillary gland Alpha-1 adrenergic receptor; value ranges from (1.6 -2.5).

Assay [3] addresses T3, Alpha-1B adrenergic receptor (Rattus norvegicus, UniProt P15823).
T3 sequence (P15823 whole entry): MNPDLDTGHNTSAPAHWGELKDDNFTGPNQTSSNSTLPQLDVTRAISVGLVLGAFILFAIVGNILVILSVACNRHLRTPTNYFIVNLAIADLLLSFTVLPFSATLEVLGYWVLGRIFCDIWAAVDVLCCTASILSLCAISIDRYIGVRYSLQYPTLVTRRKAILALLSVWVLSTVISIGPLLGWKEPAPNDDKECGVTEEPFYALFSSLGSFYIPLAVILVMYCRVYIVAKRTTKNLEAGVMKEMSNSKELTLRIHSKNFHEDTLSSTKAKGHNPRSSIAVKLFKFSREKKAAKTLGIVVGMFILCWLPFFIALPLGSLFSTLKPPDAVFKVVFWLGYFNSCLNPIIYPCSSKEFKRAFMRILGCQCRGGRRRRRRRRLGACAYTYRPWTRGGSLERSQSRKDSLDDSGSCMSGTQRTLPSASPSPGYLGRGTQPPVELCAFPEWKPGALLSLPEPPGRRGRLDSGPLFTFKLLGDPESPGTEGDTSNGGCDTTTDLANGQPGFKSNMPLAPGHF
The assay is described as follows: Effective concentration in vitro against rat spleen Alpha-1B adrenergic receptor indicates EC50 < 15% at a concentration of 10 uM. It is filed as tissue-based.

Assay [4] concerns Canis familiaris. Nature of the assay: Dose corresponding to a 20 mmHg increase in mean arterial pressure (MAP) was determined in vivo in isoflurane anesthetized female beagles. In kind it is functional, Canis lupus familiaris, Beagle, Artery. The essentials:
(§1)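 Female beagles under isoflurane anesthesia; MAP by chronically implanted telemetry transducer/transmitter, IUP by urethral catheter, recorded simultaneously. Increasing iv doses given; maximal effect of each dose taken within 1 min of dosing. Doses giving 5 mmHg IUP rise (IUP ED5) and 20 mmHg MAP rise (MAP ED20) calculated, nmol/kg, mean ± SEM, n ≥ 4.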

In assay [5] the test system is Canis familiaris. The assay is described as follows: Dose corresponding to a 5 mmHg increase in Intraurethral pressure (IUP) was determined in vivo in isoflurane anesthetized female beagles. In kind it is functional, Canis lupus familiaris, Beagle. The procedure, abridged:
as §1

The target in assay [6] is T4, Alpha-1B adrenergic receptor (Mesocricetus auratus, UniProt P18841).
T4 sequence (P18841 whole entry): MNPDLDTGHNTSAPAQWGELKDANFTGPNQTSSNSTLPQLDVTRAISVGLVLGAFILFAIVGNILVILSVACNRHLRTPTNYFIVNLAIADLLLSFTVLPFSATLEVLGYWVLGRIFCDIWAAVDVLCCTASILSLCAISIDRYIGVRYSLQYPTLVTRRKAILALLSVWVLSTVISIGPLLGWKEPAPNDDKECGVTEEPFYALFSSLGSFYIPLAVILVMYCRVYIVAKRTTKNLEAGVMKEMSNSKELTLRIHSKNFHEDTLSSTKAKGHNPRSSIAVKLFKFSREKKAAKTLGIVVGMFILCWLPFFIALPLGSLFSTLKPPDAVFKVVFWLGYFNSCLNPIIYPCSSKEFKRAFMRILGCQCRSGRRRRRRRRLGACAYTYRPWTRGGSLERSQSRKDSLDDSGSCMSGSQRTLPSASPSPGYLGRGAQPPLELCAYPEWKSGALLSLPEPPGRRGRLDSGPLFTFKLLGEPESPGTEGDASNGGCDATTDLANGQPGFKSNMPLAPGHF
Nature of the assay: Binding affinity towards hamster cloned Alpha-1B adrenergic receptor; value ranges from (6.2 -7.7). More on the design: species or system Cricetulus griseus.

The species entered for assay [7] is Rattus norvegicus. The assay is described as follows: (§2) In vitro percent efficacy of compound was tested in rat aorta. It is filed as functional.
Assay [8] is filed under the species Rattus norvegicus. Nature of the assay: In vitro percent efficacy of compound was tested in rat spleen. It is filed as functional.
The species entered for assay [9] is Oryctolagus cuniculus. Nature of the assay: In vitro percent efficacy of compound was tested in rabbit urethra. It is filed as functional.
Assay [10] concerns the target T1, Alpha-1D adrenergic receptor. Nature of the assay: Binding affinity towards rat cloned Alpha-1D adrenergic receptor; value ranges from (1.5 - 1.9).
Assay [11] shares this target. Nature of the assay: Binding affinity towards rat cloned Alpha-1D adrenergic receptor; value ranges from (1.3 -1.6).
In assay [12] the target is T4, Alpha-1B adrenergic receptor. The assay is described as follows: Binding affinity towards hamster cloned Alpha-1B adrenergic receptor; value ranges from (2.0 -4.4). More on the design: species or system Cricetulus griseus.
The species entered for assay [13] is Rattus norvegicus. The description is as §2. In kind it is functional. The essentials:
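Isolated tissue contraction: agonist dose–response curves run in rat aorta (α1D) and rat spleen (α1B). Efficacy is the percent response relative to phenylephrine. EC50 is taken as the dose contracting the tissue 50%. Data reported ± SEM.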
This is another data set of the same source.

Assay [14] has as its target T2, Alpha-1A adrenergic receptor. Nature of the assay: Binding affinity towards rat submaxillary gland Alpha-1 adrenergic receptor; value ranges from (6.2 - 15).
The target of assay [15] is T1, Alpha-1D adrenergic receptor. The assay is described as follows: Binding affinity towards rat cloned Alpha-1D adrenergic receptor; value ranges from (5.5 -13).
Assay [16] deals with T4, Alpha-1B adrenergic receptor. The assay is described as follows: Binding affinity towards hamster cloned Alpha-1B adrenergic receptor mean;value ranges from( 6.4 -14). On the set-up: species or system Cricetulus griseus.
The species named for assay [17] is Rattus norvegicus. Nature of the assay: In vitro percent efficacy of compound was tested rat spleen. In kind it is functional.
Assay [18] deals with T2, Alpha-1A adrenergic receptor. The assay is described as follows: Binding affinity towards rat submaxillary gland Alpha-1 adrenergic receptor; value ranges from (0.12 - 0.15).
For assay [19], the target named is T1, Alpha-1D adrenergic receptor. The assay is described as follows: Antagonistic activity against Alpha-1D adrenergic receptor determined using phenylephrine challenge in rat aorta isolated tissues. It is filed as functional, tissue-based. Particulars: read-out: pA2 (converted).
Assay [20] deals with T5, Alpha-1B adrenergic receptor (Rattus norvegicus) (UniProt P15823).
T5 sequence (whole entry): T3 sequence (P15823 whole entry)
The assay is described as follows: Effective concentration in vitro against rat spleen Alpha-1B adrenergic receptor (EC50 < 15%) at a concentration of 10 uM; NA is not active. In kind it is tissue-based.

Assay [21] has as its target T3, Alpha-1B adrenergic receptor. Nature of the assay: Antagonistic activity against Alpha-1B adrenergic receptor determined using phenylephrine challenge in rat spleen isolated tissues. In kind it is functional, tissue-based. Particulars: read-out: pA2 (converted).

In the case of `COc1ccc(OC)c(C(O)CN)c1` (stereo not drawn) [DESGLYMIDODRINE], the EC50 in [1] was 1.9 µM; in assay [3], 85 µM. Also, the Ki was determined as 2 µM in assay [2], 6.9 µM in [6] and 1.7 µM in [10]. Also, the ED20 in [4] came to 250 nM/kg. For the same compound, in assay [5], the ED5 was determined as 205 nM/kg. Besides, the Efficacy in [7] came out at 106%; in assay [8] it was 68%; in assay [9], 133%.

For the compound `CS(=O)(=O)Nc1c(O)ccc2c1CCCC2C1=NCCN1` (stereo not drawn), the Ki in assay [11] was 1.5 µM; in assay [12], 2.9 µM. Besides, in assay [4], the ED20 worked out at 0.27 nM/kg. Besides, the ED5 in assay [5] was 0.16 nM/kg. Also, the Efficacy in assay [13] is reported as 100%; in [9], 88%.

For `C[C@H](N)[C@H](O)c1ccccc1` [(1R,2S)-PHENYLPROPANOLAMINE], the EC50 in [1] is 58 µM; in [3] it was 280 µM. In addition, the Ki in assay [14] was determined as 9.8 µM; in assay [15], 8.4 µM; in [16] it was 9.6 µM. In assay [4], this compound displayed an ED20 of 330 nM/kg. The compound further gave an ED5 in [5] of 1100 nM/kg. In addition, the Efficacy in assay [7] worked out at 91%; in assay [17], 34%; in [9] it was 68%.

With `CCS(=O)(=O)Nc1cccc(Cc2c[nH]cn2)c1`, the Ki in assay [18] was determined as 0.14 µM. Also, the Kb is 0.631 µM in [19] and 3.98 µM in assay [21]. For the same compound, the NA result in assay [20] is “inactive”. Also, in [4], the ED20 was 80 nM/kg. In assay [5], this compound returned an ED5 of 12 nM/kg. Moreover, in [9], the Efficacy is 80%.

One may read the EC50 as the concentration giving half of the maximal effect. The Ki is the equilibrium dissociation constant of an inhibitor or competing ligand from its target. A lower Ki goes with tighter binding.
